Laboratory results taken from ChEMBL document CHEMBL4387700, “A novel, potent, and orally bioavailable thiazole HCV NS5A inhibitor for the treatment of hepatitis C virus” (Eur J Med Chem, 2019).

What was measured:
[1] = Oral bioavailability in Beagle dog at 0.5 mg/kg by HPLC-MS/MS analysis; assay type: ADME, organism-based, Canis lupus familiaris; settings: in vivo
How it was run: (§1)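 Male Beagle dogs, 9–10 months old, n = 3, dosed iv 0.1 mg/kg or orally 0.5 mg/kg. Blood was drawn at 0, 2, 5 (iv only), 15, 30 min and 1, 2, 4, 6, 8, 24 h and kept on ice. Plasma was assayed by HPLC-MS/MS, with non-compartmental analysis. The iv formulation was a solution in DMA/propylene glycol (20/80, v/v).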

[2] = Toxicity in Beagle dog assessed as effect on clinical observations at 0.5 mg/kg, po; assay type: organism-based, Canis lupus familiaris; settings: in vivo
How it was run: (§2)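 Male Beagle dogs, 9–10 months old, n = 3, were given a single intravenous (0.1 mg/kg) or oral (0.5 mg/kg) dose. The intravenous solution was in DMA/propylene glycol (20/80, v/v). Dose volume was set by pre-dose body weight. Blood was sampled up to 24 h. Deaths, body weight and clinical observations were recorded during the pharmacokinetic study.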

[3] = Toxicity in Beagle dog assessed as death at 0.5 mg/kg, po; assay type: organism-based, Canis lupus familiaris; settings: in vivo; how it was run: as §2
[4] = Tmax in Sprague-Dawley rat at 5 mg/kg, po by HPLC-MS/MS analysis; assay type: ADME, organism-based; settings: in vivo
How it was run: (§3)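 Male Sprague-Dawley rats, 330–380 g, 9–10 weeks old, n = 3, jugular-cannulated 1 day ahead and fasted. Dosed iv 1.0 mg/kg or orally 5.0 mg/kg. Cannula blood was drawn at 0, 2, 5 (iv only), 15, 30 min and 1, 2, 4, 6, 8, 24 h. Plasma was assayed by HPLC-MS/MS, with non-compartmental analysis. The iv vehicle was DMA/propylene glycol (20/80, v/v).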

[5] = Toxicity in Sprague-Dawley rat assessed as effect on clinical observations at 5 mg/kg, po; assay type: organism-based; settings: in vivo
How it was run: (§4)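 Male Sprague-Dawley rats, 330–380 g, 9–10 weeks old, n = 3, were quarantined 1 week and jugular-cannulated 1 day before dosing. They were fasted, then given a single intravenous (1.0 mg/kg; DMA/propylene glycol 20/80, v/v) or oral (5.0 mg/kg) dose. Deaths, body weight and clinical observations were monitored with blood sampling through 24 h.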

[6] = AUC in Beagle dog at 0.1 mg/kg, iv by HPLC-MS/MS analysis; assay type: ADME, organism-based, Canis lupus familiaris; settings: in vivo; how it was run: as §1
[7] = Cmax in Beagle dog at 0.5 mg/kg, po by HPLC-MS/MS analysis; assay type: ADME, organism-based, Canis lupus familiaris; design: dose 0.5 mg/kg, route oral; settings: in vivo; how it was run: as §1
[8] = Toxicity in Sprague-Dawley rat assessed as effect on clinical observations at 1 mg/kg, iv; assay type: organism-based; settings: in vivo; how it was run: as §4
[9] = Cmax in Sprague-Dawley rat at 5 mg/kg, po by HPLC-MS/MS analysis; assay type: ADME, organism-based; design: dose 5 mg/kg, route oral; settings: in vivo; how it was run: as §3
[10] = AUC in Beagle dog at 0.5 mg/kg, po by HPLC-MS/MS analysis; assay type: ADME, organism-based, Canis lupus familiaris; settings: in vivo; how it was run: as §1
[11] = Half life in Beagle dog at 0.5 mg/kg, po by HPLC-MS/MS analysis; assay type: ADME, organism-based, Canis lupus familiaris; settings: in vivo; how it was run: as §1
[12] = Plasma clearance in Beagle dog at 0.1 mg/kg, iv by HPLC-MS/MS analysis; assay type: ADME, organism-based, Canis lupus familiaris; how it was run: as §1
[13] = Toxicity in Beagle dog assessed as effect on body weight at 0.5 mg/kg, po; assay type: organism-based, Canis lupus familiaris; settings: in vivo; how it was run: as §2
[14] = Toxicity in Sprague-Dawley rat assessed as effect on body weight at 1 mg/kg, iv; assay type: organism-based; settings: in vivo; how it was run: as §4
[15] = Toxicity in Beagle dog assessed as effect on body weight at 0.1 mg/kg, iv; assay type: organism-based, Canis lupus familiaris; settings: in vivo; how it was run: as §2
[16] = Half life in Beagle dog at 0.1 mg/kg, iv by HPLC-MS/MS analysis; assay type: ADME, organism-based, Canis lupus familiaris; settings: in vivo; how it was run: as §1
[17] = Tmax in Beagle dog at 0.5 mg/kg, po by HPLC-MS/MS analysis; assay type: ADME, organism-based, Canis lupus familiaris; settings: in vivo; how it was run: as §1
[18] = Cytotoxicity against human HuH7 cells assessed as reduction in cell viability by MTS assay; assay type: cell-based, Huh-7
How it was run: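 Viability of Huh-7 cells was read by MTS assay.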

[19] = Volume of distribution at steady state in Sprague-Dawley rat at 1 mg/kg, iv by HPLC-MS/MS analysis; assay type: ADME, organism-based; settings: in vivo, read-out: Vdss; how it was run: as §3
[20] = AUC in Sprague-Dawley rat at 5 mg/kg, po by HPLC-MS/MS analysis; assay type: ADME, organism-based; settings: in vivo; how it was run: as §3
[21] = Oral bioavailability in Sprague-Dawley rat at 5 mg/kg by HPLC-MS/MS analysis; assay type: ADME, organism-based; settings: in vivo; how it was run: as §3
[22] = Volume of distribution at steady state in Beagle dog at 0.1 mg/kg, iv by HPLC-MS/MS analysis; assay type: ADME, organism-based, Canis lupus familiaris; settings: in vivo, read-out: Vdss; how it was run: as §1
[23] = Toxicity in Sprague-Dawley rat assessed as death at 5 mg/kg, po; assay type: organism-based; settings: in vivo; how it was run: as §4
[24] = AUC in Sprague-Dawley rat at 1 mg/kg, iv by HPLC-MS/MS analysis; assay type: ADME, organism-based; settings: in vivo; how it was run: as §3
[25] = biological target: T1, Nonstructural protein 5A (Hepatitis C virus) (UniProt Q5L478); experiment: Potency index, ratio of daclatasvir EC50 to test compound EC50 for inhibition of NS5A in HCV genotype 1b infected in human HuH7 replicon cells; assay type: cell-based; settings: Hepatitis C virus subtype 1b
T1 sequence (whole entry): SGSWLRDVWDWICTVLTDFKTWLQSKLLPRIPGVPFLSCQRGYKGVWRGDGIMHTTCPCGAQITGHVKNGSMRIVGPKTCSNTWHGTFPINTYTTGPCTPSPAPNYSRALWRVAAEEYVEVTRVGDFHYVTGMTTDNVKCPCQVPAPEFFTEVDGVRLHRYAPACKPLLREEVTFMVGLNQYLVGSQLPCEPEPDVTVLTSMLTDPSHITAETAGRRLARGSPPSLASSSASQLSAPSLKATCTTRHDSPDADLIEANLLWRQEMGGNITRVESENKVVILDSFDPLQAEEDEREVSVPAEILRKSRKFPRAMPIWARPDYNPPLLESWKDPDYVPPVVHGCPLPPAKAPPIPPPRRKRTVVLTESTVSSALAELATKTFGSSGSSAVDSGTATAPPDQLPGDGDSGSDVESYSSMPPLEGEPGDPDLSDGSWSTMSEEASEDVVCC

[26] = Plasma clearance in Sprague-Dawley rat at 1 mg/kg, iv by HPLC-MS/MS analysis; assay type: ADME, organism-based; how it was run: as §3
[27] = Toxicity in Beagle dog assessed as effect on clinical observations at 0.1 mg/kg, iv; assay type: organism-based, Canis lupus familiaris; settings: in vivo; how it was run: as §2
[28] = Toxicity in Sprague-Dawley rat assessed as death at 1 mg/kg, iv; assay type: organism-based; settings: in vivo; how it was run: as §4
[29] = Half life in Sprague-Dawley rat at 1 mg/kg, iv by HPLC-MS/MS analysis; assay type: ADME, organism-based; settings: in vivo; how it was run: as §3
[30] = Toxicity in Sprague-Dawley rat assessed as effect on body weight at 5 mg/kg, po; assay type: organism-based; settings: in vivo; how it was run: as §4
[31] = Half life in Sprague-Dawley rat at 5 mg/kg, po by HPLC-MS/MS analysis; assay type: ADME, organism-based; settings: in vivo; how it was run: as §3
[32] = Toxicity in Beagle dog assessed as death at 0.1 mg/kg, iv; assay type: organism-based, Canis lupus familiaris; settings: in vivo; how it was run: as §2

O=C(N[C@@H](C(=O)N1CCC[C@H]1c1ncc(-c2ccc(-c3ccc(-c4cnc([C@@H]5CCCN5C(=O)[C@H](NC(=O)C5CC5)c5ccccc5)s4)cc3)cc2)s1)c1ccccc1)C1CC1
bioavailability [1]: 23.3% | Activity [2]: Non-Toxic | Activity [3]: Non-Toxic | Tmax [4]: 3.3 h | Activity [5]: Non-Toxic | AUC [6]: 1390 ng·h/mL | Cmax [7]: 94.9 ng/mL | Activity [8]: Non-Toxic | Cmax [9]: 305 ng/mL | AUC [10]: 1620 ng·h/mL | half-life [11]: 21.4 h | clearance [12]: 1.3 mL/min/kg | Activity [13]: Non-Toxic | Activity [14]: Non-Toxic | Activity [15]: Non-Toxic | half-life [16]: 19.2 h | Tmax [17]: 2.5 h | CC50 [18]: > 50 µM | Vd [19]: 1.3 L/kg | AUC [20]: 14500 ng·h/mL | bioavailability [21]: 22% | Vd [22]: 1.6 L/kg | Activity [23]: Non-Toxic | AUC [24]: 16300 ng·h/mL | Ratio EC50 [25]: 3 | clearance [26]: 1.1 mL/min/kg | Activity [27]: Non-Toxic | Activity [28]: Non-Toxic | half-life [29]: 18.3 h | Activity [30]: Non-Toxic | half-life [31]: 20.4 h | Activity [32]: Non-Toxic
